Screens (PubChem BioAssay)
AHR act: AHR activators, primary screen, cell-based, luminescence, luciferase reporter, human. AHR-responsive luciferase reporter cells. 320,000 tested, 2.5% active. activation, % at 5 µM. Aryl hydrocarbon receptor (Homo sapiens), P35869; in the data active means activation above about 47%
SR-BI DiI inh: inhibitors of SR-BI mediated HDL lipid uptake, primary screen, ldlA[mSR-BI] cells, fluorescence, single point; Scavenger receptor class B member 1 (Mus musculus), Q61009; ldlA[mSR-BI] CHO cells, DiI-HDL uptake fluorescence, 3 h; inhibition, % at 12.5 µM; 320,000 tested, 0.96% active; AID 488896, 2010;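 active means mean replicate inhibition of at least 70% and a set share of replicates each scoring 70 or more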
Target sequence (Q61009 whole entry, looked up): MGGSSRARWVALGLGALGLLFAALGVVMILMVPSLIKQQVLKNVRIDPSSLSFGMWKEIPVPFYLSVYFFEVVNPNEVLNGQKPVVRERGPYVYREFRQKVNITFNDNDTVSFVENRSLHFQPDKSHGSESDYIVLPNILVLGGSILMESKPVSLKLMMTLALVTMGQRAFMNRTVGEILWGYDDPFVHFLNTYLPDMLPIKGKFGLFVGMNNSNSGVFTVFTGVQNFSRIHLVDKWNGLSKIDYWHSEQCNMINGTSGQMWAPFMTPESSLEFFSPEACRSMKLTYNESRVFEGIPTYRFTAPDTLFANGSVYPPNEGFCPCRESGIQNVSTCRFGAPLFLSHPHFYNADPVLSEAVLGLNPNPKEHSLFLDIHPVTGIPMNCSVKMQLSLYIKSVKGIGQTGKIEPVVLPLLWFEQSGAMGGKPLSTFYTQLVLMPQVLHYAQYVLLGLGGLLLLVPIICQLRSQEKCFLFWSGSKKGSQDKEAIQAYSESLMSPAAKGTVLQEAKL
SR-BI DiI-HDL act: activators of SR-BI mediated DiI-HDL uptake, primary screen, ldlA[mSR-BI] CHO cells, DiI fluorescence; 3 h; 100 = double the neutral-control signal; 320,000 tested, 0.096% active; AID 504775, 2011; activation, % at 12.5 µM;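 active means mean replicate activation of at least 60% and every replicate at or above 60%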
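Assay system: LDL receptor-deficient CHO ldlA cells overexpressing murine SR-BI / Medium: BSA-supplemented, HEPES-buffered Ham's F12, pH 7.4 / Probe or stimulus: DiI-labelled HDL at 10 µg/mL final / Timing: compound with DiI-HDL co-incubation, 3 h at 37 °C / Technique: bottom-read cell fluorescence after medium removal, ex 550/em 595 nm / Measure: HDL uptake via cellular fluorescence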
JMJD2C inh: inhibitors of GASC-1 histone demethylase, primary screen, biochemical, fluorescence, DELFIA europium. AID 2099, 2009. 330,000 tested, 0.069% active. GST-JMJD2C(1-420) H3K9me3 demethylation. inhibition, % at 2.35 µM;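 active means more than half of a compound's replicate wells show inhibition beyond 50%, single wells judged on their own value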;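 further: signal counts dimethyl H3K9 product captured on neutravidin plate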
FXN GAA850 act: FXN promoter activators, primary screen, cell-based, luciferase luminescence, HEK293 lucGAA850; HEK293 lucGAA850 FXN promoter luciferase reporter, 24 h; percent of 10 µM SAHA response; activation, % at 6 µM; 360,000 tested, 0.56% active; AID 540364, 2011;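 active means activation above the average of all compounds screened plus 3 SD, cutoff fixed separately per campaign, cut at about 7.5% in these data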
A number is an active result; i = inactive; ? = inconclusive; nt = no result given. In the library only some 3.7% were active in any assay of this set; here they are far more common.

SMILES	AHR act	SR-BI DiI inh	SR-BI DiI-HDL act	JMJD2C inh	FXN GAA850 act
O=C(CCCNC(=O)c1ccc(Cl)cc1)Nc1ccc(Br)cc1	71	nt	nt	i	i
CCOC(=O)CSc1c(-c2cccs2)[nH]c2ccccc12	i	i	i	i	i
N#CCCn1cc(/C=N/NC(N)=S)c(-c2ccccc2)n1	i	79	i	i	i
O=C1C(c2c(O)[nH]c3ccccc23)=Nc2ccccc21	59.7	i	i	i	i
Cc1cc(C)cc(C(=O)NCC(=O)OCC(=O)NC2CC2)c1	i	i	i	i	i
COc1cccc(CCNC(=O)CCCC(=O)c2ccccc2)c1	i	i	i	i	i
COc1ccc(Nc2nnc(-c3ccc(C)cc3)c3ccccc23)cc1C(=O)N1CCCCC1	i	81	i	i	i
Cc1noc(C(=O)Nc2sc3c(c2C#N)CCC3)c1Cl	47.0	i	i	i	i
Cc1[nH]c2ccccc2c1/C=N/NC(=O)c1cccc(Br)c1	67.8	i	i	i	i
CCCc1c(C(=O)N/N=C/c2ccc(OC)c(OCc3ccccc3)c2)nnn1-c1nonc1N	i	i	i	i	i
CC(=O)Nc1c(-c2cc(=O)oc3cc(C)ccc23)oc2ccccc12	nt	i	i	i	i
Cc1ccc(S(=O)(=O)N2c3ccccc3NC(=O)C2CC(=O)Nc2ccccc2)cc1 (configuration not stated)	63.6	i	i	i	i
C=CCN1C(=O)C(Cc2cccc(Cl)c2)SC1=Nc1ccc(C(=O)O)cc1 (configuration not stated)	i	i	63	i	i
CCC1CCCCN1C(=O)C1CC(c2cc(Cl)c(OC)cc2OC)=NO1 (configuration not stated)	i	i	i	i	i
CCOc1cc(CNc2ccccc2)cc(Br)c1OCc1ccc(F)cc1	i	73.7	i	i	i
O=S(=O)(NCC(c1ccccc1)N1CCC(O)CC1)c1ccc(Cl)cc1 (configuration not stated)	i	i	i	i	i
CC(C)(C)c1ccc(C(=O)NNC(=O)c2ccccc2Br)cc1	i	i	i	i	i
c1ccc(NCc2cccnc2)cc1	i	i	i	i	i
CCOc1ccc(-n2cc(-c3ccccc3)c3c(N4CCOCC4)ncnc32)cc1	i	82	i	i	i
N#Cc1cccc(-n2nnnc2-c2ccc3c(c2)OCO3)c1	57	i	i	i	i
Brc1ccc(-c2nnc3sc(CNCc4ccc5c(c4)OCO5)cn23)cc1	65	i	i	i	i
Cc1cc(-c2cc(-c3ccc(Cl)cc3)on2)nc(NC2CCCC2)n1	i	i	i	i	i
COc1ccc(C(N)=O)cc1NC(=O)c1cccc(F)c1	60.6	i	i	i	i
CCCn1c(Sc2nnnn2-c2ccccc2)n[nH]c1=O	i	i	80	i	i
C=CCn1c(SCC(=O)N(CC)C2CCS(=O)(=O)C2)nnc1-c1ccccc1 (configuration not stated)	i	i	73.4	i	i
SMILES	AHR act	SR-BI DiI inh	SR-BI DiI-HDL act	JMJD2C inh	FXN GAA850 act
COc1cccc(CNC(=O)CCn2c(=O)c3cccn3c3cccnc32)c1	i	i	i	i	i
Cc1c(/C=N/NC(=O)CNc2ccccc2)c2ccccn2c1C(=O)c1ccccc1	53	i	i	i	i
COc1ccc2nc(N=Nc3ccc(O)c4ccccc34)sc2c1	73.0	i	i	i	i
Cc1c(C(=O)O)cccc1-c1ccc(/C=N/n2cnnc2)o1	i	i	i	i	i
Cc1cc(C)c2cc(C(=O)N3CCc4ccccc4C3)[nH]c2c1	54.8	i	i	i	i
CCc1ccc(NC(=O)CSc2nnc(Cn3c(=O)sc4ccccc43)n2C)cc1	78	i	i	i	i
COc1ccc(-c2cc(C(=O)Nc3cccc(Cl)c3)no2)cc1	i	i	i	i	i
CCOC(=O)c1c(CSc2ccc(C)cc2)oc2ccc(O)cc12	i	i	i	i	i
Cc1cc2cc(C)c(NCCNC(=O)c3cccc(F)c3)nc2cc1C	56.1	i	i	i	i
CCN(CC)CCn1c(=N)n(CC(=O)c2ccc(Br)s2)c2ccccc21	70	nt	nt	i	i
c1ccc(-c2cn(-c3ccccc3)c3ncnc(N4CCCCC4)c23)cc1	i	i	i	i	i
Cc1cccc(NC(=O)c2sc3nc4c(c(-c5cccs5)c3c2N)CN(C)CC4)c1	i	83	i	i	i
COc1ccc(-c2nc(N/N=C(\C)c3ccc(O)cc3)c3ccccc3n2)cc1	49	nt	nt	i	i
Cc1cccc(CNC(=O)C2CCC(=O)N(C3CC3)C2)c1 (configuration not stated)	i	i	i	i	i
O=C(Nc1ccccc1Cl)c1cc(C2CCCN(C(=O)c3cccc(O)c3)C2)on1 (configuration not stated)	nt	nt	nt	nt	i
Clc1nnc(NN=C2CCCC2)c2ccccc12	51	i	i	i	i
CCOc1ccc(-c2nc(C#N)c(NCc3ccc4c(c3)OCO4)o2)cc1	56	i	i	i	i
NNC(=O)c1cccc(COc2cccc(Br)c2)c1	51.5	?	i	i	i
COc1cccc2c1OCC/C2=N\NC(=O)COc1ccccc1C	48	i	i	i	i
Cc1nc2c(cnn2-c2ccccc2)c(=O)n1/N=C/c1ccccc1	i	i	i	i	i
CC1=CC(C)(C)N2C(=O)C3(C(C#N)=C(N)OC4=C3C(=O)CC(C)(C)C4)c3c(C)c(C)cc1c32 (configuration not stated)	i	i	i	i	i
COCOc1cccc(CN2CCC2(C)C(=O)Nc2ccc(C)cc2)c1 (configuration not stated)	nt	nt	nt	nt	i
Clc1ccc(-c2cnc3ccccc3n2)cc1	52.5	i	i	i	i
Cn1c(=N)n(CC(=O)c2ccc(Br)s2)c2ccccc21	71	i	i	i	i
COc1ccc(C(=O)NNC(=O)COc2ccc(Cl)cc2)c(OC)c1	72.7	i	i	i	i
O=C(Nc1ccc(Cl)cc1)C1=Cc2ccccc2OC1	72	i	i	i	i
COc1cccc(OCC(=O)NNC(=O)c2ccc3ccccc3c2O)c1	nt	89.0	nt	i	i
CC(=O)Nc1ccc(NC(=O)CNC(=O)c2cccc(C)c2)cc1	i	i	i	i	i
CC(/C=C/c1ccc2c(c1)OCO2)=N/NC(=O)c1ccncc1	i	i	i	i	i
